Calls of active or inactive are those of the source.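 The calls were made as follows, unless noted: active = viability at or below 10% of carrier control in both of two separate runs; inconclusive = viability at or below 10% in only one of the two runs; inactive = the rest.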

Test [1] is described as follows: Her2 expression decrease, cell viability multiplex – SKBR3 breast tumor cells, AlphaScreen, ATP viability, primary screen (AID 461;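 active = Her2 level under about 52% in both replicate screens, with viability over 70% of control, limit read from the data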;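 as to Her2 level: lower value means less Her2 protein in the cells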;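 as to viability: percent of carrier control wells set as 100% viability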). Conditions: SKBR3 Her2 protein level, 18-24 h, measured here: SKBR3 viability, ATP luminescence, at 10 µM. (In general: Bead proximity is the source of the signal in Alpha formats.)
Test [2] concerns the target Receptor tyrosine-protein kinase erbB-2 (Homo sapiens) (UniProt P04626). The test is described as above. Particulars: 18-24 h, at 10 µM, stronger effect = lower value.
Test [3] can be described thus: reduced viability of SK-BR-3 breast cancer cells – cell-based, 24 h, human, pilot screen (AID 572).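 Also: compound exposure lasted between 18 and 24 h rather than exactly 24 h; 100% = carrier-treated control wells.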 Conditions: SK-BR-3 viability, CellTiter-Glo luminescence, at 10 µM, stronger effect = lower value. (In general: Cellular ATP, detected with luciferase, serves as a proxy for viable cell number.)
Test [4] in a line: HUVEC growth inhibition – cell-based, human, primary screen (AID 575;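 active = viability at or below 30% in both replicate assays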;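 also: 100% = median of untreated cell wells with 0.1% DMSO on each plate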). Particulars: HUVEC proliferation, CellTiter-Glo luminescence, 72 h; at 10 µM; stronger effect = lower value. Put shortly:
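Test system: primary human umbilical vein endothelial cells. Quantity: 1250 cells/well. Compound: single 10 µM dose, 0.1% DMSO, from 5x medium stock. Timing: 72 h treatment at 37 °C. Detection: ATP-based CellTiter-Glo luminescent read. Benchmarks: vehicle and MePR control wells. Format: 384-well plates coated with collagen.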

Test [5] can be described thus: H69AR cell proliferation blockers – human, duplicate replicates, primary screen (AID 580;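 active = viability at or under a set limit in both replicates, limit being median viability minus 3 SD, cut at about 48% in these data, passing the limit was not always enough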;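 also: 100% = mean luminescence of untreated wells and 0% = no signal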). Conditions: H69AR lung tumor cells viability, ATP luminescence, 72 h; at 10 µM; stronger effect = lower value.
A short description of test [6]: MRP1 drug-resistance reversers in H69AR cells – cell-based, doxorubicin co-treatment, pilot screen (AID 601;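 active = viability loss from added drug above about 55%, and viability with drug at most 40%, in both replicates, limit read from the data, passing the limit was not always enough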). Conditions: CellTiter-Glo, 72 h, at 10 µM; for differential viability (reversal): stronger effect = higher value.
Test [7] in a line: yeast transport mutant growth inhibition pilot in 384-well plates, post-Golgi transport modulator project (AID 636; in the data active = inhibition above about 31%). Particulars: absorbance 615 nm, about 18 h, stronger effect = higher value.
The nature of test [8]: growth suppression of yeast trafficking mutant, preliminary HTS, modulators of trafficking downstream of Golgi apparatus project, 1536-format plate, OD 615 nm (AID 637; in the data active = inhibition above about 30%). Conditions: yeast transport mutant growth, absorbance 615 nm, 18 h; stronger effect = higher value.
[9] abbreviates: H69AR cells + 2 uM doxorubicin, measured here: viability with 2 uM doxorubicin, stronger effect = lower value.
The mark [10] stands for this setting: H69AR cells, compound alone cytotoxicity.

Receptor tyrosine-protein kinase erbB-2 (Homo sapiens), sequence (P04626 whole entry, looked up): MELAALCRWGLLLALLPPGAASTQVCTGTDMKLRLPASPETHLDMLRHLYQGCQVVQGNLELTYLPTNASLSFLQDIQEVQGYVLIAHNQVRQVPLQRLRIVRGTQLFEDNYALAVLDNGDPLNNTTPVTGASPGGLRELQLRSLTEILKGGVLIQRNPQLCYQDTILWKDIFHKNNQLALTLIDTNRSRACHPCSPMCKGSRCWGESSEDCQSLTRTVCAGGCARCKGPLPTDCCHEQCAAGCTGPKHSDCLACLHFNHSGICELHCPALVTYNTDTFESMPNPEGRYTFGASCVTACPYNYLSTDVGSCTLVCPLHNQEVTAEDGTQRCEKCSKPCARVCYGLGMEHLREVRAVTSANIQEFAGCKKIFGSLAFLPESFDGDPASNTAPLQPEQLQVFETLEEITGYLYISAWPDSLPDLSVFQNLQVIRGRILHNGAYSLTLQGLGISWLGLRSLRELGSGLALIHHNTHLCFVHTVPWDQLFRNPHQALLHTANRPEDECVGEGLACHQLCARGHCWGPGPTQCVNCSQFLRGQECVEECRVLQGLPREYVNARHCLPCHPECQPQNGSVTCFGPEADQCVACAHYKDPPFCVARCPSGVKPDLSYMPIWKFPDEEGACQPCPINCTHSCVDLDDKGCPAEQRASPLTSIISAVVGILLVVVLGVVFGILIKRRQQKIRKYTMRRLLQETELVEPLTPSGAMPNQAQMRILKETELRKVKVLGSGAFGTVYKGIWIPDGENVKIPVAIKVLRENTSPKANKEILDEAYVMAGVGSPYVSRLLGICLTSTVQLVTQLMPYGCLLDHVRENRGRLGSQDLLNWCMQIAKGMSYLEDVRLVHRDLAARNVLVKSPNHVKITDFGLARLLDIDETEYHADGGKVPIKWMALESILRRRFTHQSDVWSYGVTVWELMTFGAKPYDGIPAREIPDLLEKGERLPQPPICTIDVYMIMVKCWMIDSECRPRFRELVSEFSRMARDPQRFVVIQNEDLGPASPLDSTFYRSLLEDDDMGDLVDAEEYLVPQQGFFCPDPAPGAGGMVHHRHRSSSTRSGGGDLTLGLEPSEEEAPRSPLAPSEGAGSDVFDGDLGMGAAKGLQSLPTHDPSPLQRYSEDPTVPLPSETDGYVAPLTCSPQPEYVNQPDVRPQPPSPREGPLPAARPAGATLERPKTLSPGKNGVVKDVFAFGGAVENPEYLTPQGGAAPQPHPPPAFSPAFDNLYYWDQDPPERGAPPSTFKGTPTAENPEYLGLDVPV

For the compound `Cc1ccc(S(=O)(=O)Nc2cc(C(=O)O)ccc2N2CCCCC2)cc1`, the viability (commonly a read-out of living cells in per cent, often relative to untreated cells) in test [1] was 112%; in test [3], 112% (inactive); in test [4], 101% (inactive); in test [5], 85.6% (inactive); in test [6] (setting [9]), 87.6%; in test [6] (setting [10]) it was 85.6%. Also, the Her2 level in test [2] is 112% (inactive). For the same compound, the differential viability (reversal) in test [6] (H69AR cells + 2 uM doxorubicin) is -1.99% (inactive). Also, the inhibition (usually the drop in the measured response relative to a control, in per cent) is -5.97% (inactive) in test [7] and 6.07% (inactive) in test [8].

For `CCOC(=O)N1CCC2(CC1)CC(=O)c1c(ccc3oc(C(=O)O)c(C)c13)O2`, the viability in test [1] was 118%; in test [3], 118% (inactive); in test [4], 111% (inactive); in test [5], 92.3% (inactive); in test [6] (setting [9]), 88.7%; in test [6] (setting [10]) it was 92.3%. The Her2 level in test [2] is 96% (inactive). Also, the differential viability (reversal) in test [6] (H69AR cells + 2 uM doxorubicin) was 3.56% (inactive). The inhibition in test [7] was -0.79% (inactive); in test [8] it was -4.55% (inactive).

As for `CCCCC(=O)Nc1nn(CCC)c2nc3ccccc3cc12`, the viability is 94% in test [1]; 94% (inactive) in test [3]; 92.5% (inactive) in test [4]; 96.1% (inactive) in test [5]; 102% in test [6] (setting [9]); 96.1% in test [6] (setting [10]). The Her2 level in test [2] was 92% (inactive). In addition, in test [6] (H69AR cells + 2 uM doxorubicin), the differential viability (reversal) was -5.81% (inactive). Besides, the inhibition in test [7] was -1.97% (inactive); in test [8] it was 6.23% (inactive).

With `O=C(Cn1ncc2ccccc21)N1CCN(c2cccc(C(F)(F)F)c2)CC1`, the viability in test [1] is 89.5%; in test [3], 89.5% (inactive); in test [4], 93.4% (inactive); in test [5] it was 87.1% (inactive); in test [6] (setting [9]) it was 94.1%; in test [6] (setting [10]), 87.1%. In test [2], the Her2 level was 94.5% (inactive). Further, the differential viability (reversal) in test [6] (H69AR cells + 2 uM doxorubicin) was -6.95% (inactive). Moreover, the inhibition in test [7] is -5.87% (inactive); in test [8], -1.97% (inactive).

Turning to `Cc1nc2ccc(CCO)cc2s1`, the viability in test [1] is 97.5%; in test [3] it was 97.5% (inactive); in test [4], 102% (inactive); in test [5], 93.9% (inactive); in test [6] (setting [9]), 94.8%; in test [6] (setting [10]), 93.9%. Moreover, the Her2 level in test [2] is 95.5% (inactive). Also, in test [6] (H69AR cells + 2 uM doxorubicin), the differential viability (reversal) was -0.945% (inactive). In addition, the inhibition in test [7] is -5.89% (inactive); in test [8], 0.79% (inactive).

Take `COc1cc(OC)c(C(=O)Nc2ccc(N(C)C)cc2)cc1OC`: the viability is 111% in test [1]; 111% (inactive) in test [3]; 103% (inactive) in test [4]; 89% (inactive) in test [5]; 93.4% in test [6] (setting [9]); 89% in test [6] (setting [10]). Moreover, the Her2 level in test [2] is 84.5% (inactive). For the same compound, the differential viability (reversal) in test [6] (H69AR cells + 2 uM doxorubicin) was -4.37% (inactive). For the same compound, the inhibition in test [7] is -1.84% (inactive); in test [8], -1.9% (inactive).

In the case of `CCSCCC(NC1=CC(=O)CC(C)(C)C1)C(=O)O` (stereo not given), the viability is 92% in test [1]; 92% (inactive) in test [3]; 116% (inactive) in test [4]; 101% (inactive) in test [5]; 94.8% in test [6] (setting [9]); 101% in test [6] (setting [10]). In addition, the Her2 level in test [2] is 89% (inactive). Moreover, the differential viability (reversal) in test [6] (H69AR cells + 2 uM doxorubicin) was 5.77% (inactive). Further, the inhibition in test [7] was 1.58% (inactive); in test [8], -3.45% (inactive).

Consider `COc1ccc(C(=O)N(Cc2ccco2)C(C(=O)NC2CCCC2)c2ccc(O)cc2)cc1OC` (stereo not given), for which the viability was 77.5% in test [1]; 77.5% (inactive) in test [3]; 76.8% (inactive) in test [4]; 78.8% (inactive) in test [5]; 80.4% in test [6] (setting [9]); 78.8% in test [6] (setting [10]). Further, in test [2], the Her2 level is 85% (inactive). Also, the differential viability (reversal) in test [6] (H69AR cells + 2 uM doxorubicin) was -1.66% (inactive). For the same compound, the figures for the inhibition in test [7] and in test [8] were -1.32% (inactive) and -8% (inactive), respectively.

Turning to `Cc1ccccc1CNS(=O)(=O)c1ccc2c(c1)OCCO2`, the viability was 95.5% in test [1]; 95.5% (inactive) in test [3]; 83.6% (inactive) in test [4]; 109% (inactive) in test [5]; 92% in test [6] (setting [9]); 109% in test [6] (setting [10]). Moreover, in test [2], the Her2 level was 104% (inactive). In addition, the differential viability (reversal) in test [6] (H69AR cells + 2 uM doxorubicin) is 17.3% (inactive). Moreover, the inhibition is -5.47% (inactive) in test [7] and -6.77% (inactive) in test [8].

As for `COc1ccc2[nH]c(=O)c(CN(CC3CCCO3)C(=O)Nc3ccc(F)cc3)cc2c1` (stereo not given), the viability is 84.5% in test [1]; 84.5% (inactive) in test [3]; 26.1% (active) in test [4]; 39.4% (active) in test [5]; 47.8% in test [6] (setting [9]); 39.4% in test [6] (setting [10]). Moreover, the Her2 level in test [2] is 113% (inactive). Further, in test [6] (H69AR cells + 2 uM doxorubicin), the differential viability (reversal) is -8.38% (inactive). Besides, the inhibition in test [7] was -0.68% (inactive); in test [8], 2.46% (inactive).

For the origin of these results see PubChem BioAssay.
